Assay [1] deals with Aspergillus niger. Briefly: Antifungal activity against Aspergillus niger ATCC 16888 at 1 mg/ml after 48 hrs by agar-well diffusion assay. It is filed as functional. Summed up:
(§1)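 Fungi and yeasts streaked on mycophil agar from broth culture diluted 1:10 in sterile water; 100 μl of compound at 1 mg/ml placed in 11 mm cork-borer wells; plates held at 30°. Inhibition zone width (mm) recorded at 48 and 72 h and coded – to ++++ (1–2, 3–6, 7–12, >13 mm); amphotericin B positive control.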

Assay [2] has as its system Candida albicans. Kind of assay: Antifungal activity against Candida albicans ATCC 10231 at 1 mg/ml after 72 hrs by agar-well diffusion assay. It is filed as functional. The note with it: ATCC 10231, 72 h, read-out: IZ. Summed up: as §1
For orientation: A growth-free zone around the sample is the usual read-out of agar diffusion tests.

In assay [3] the test system is Trametes sanguinea. Briefly: Antifungal activity against Polyporus sanguineus ATCC 16422 at 1 mg/ml after 48 hrs by agar-well diffusion assay. It is filed as functional. Summed up: as §1
The test system of assay [4] is Candida albicans. Briefly: Antifungal activity against Candida albicans ATCC 10231 at 1 mg/ml after 48 hrs by agar-well diffusion assay. It is filed as functional. The note with it: ATCC 10231, 48 h, read-out: IZ. Summed up: as §1
Assay [5] deals with Aspergillus niger. Briefly: Antifungal activity against Aspergillus niger ATCC 16888 at 1 mg/ml after 72 hrs by agar-well diffusion assay. It is filed as functional. Summed up:
as §1

For assay [6], the system named is Bacillus subtilis. Kind of assay: Antibacterial activity against Bacillus subtilis ATCC 6633 at 1 mg/ml after 24 hrs by agar-well diffusion assay. It is filed as functional. Conditions: ATCC 6633, 24 h, read-out: IZ. Summed up: (§2)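 Agar-well diffusion on eugon agar, bacteria streaked by quadrant method from broth culture diluted 1:10 in sterile water; 11 mm wells given 100 μl of compound at 1 mg/ml; 37° incubation. Zone width (mm) read at 24 and 48 h, coded –, + (1–2), ++ (3–6), +++ (7–12), ++++ (>13); streptomycin sulfate positive control.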

In assay [7] the test system is Pseudomonas aeruginosa. Kind of assay: Antibacterial activity against Pseudomonas aeruginosa ATCC 15442 at 1 mg/ml after 24 hrs by agar-well diffusion assay. It is filed as functional. Summed up: as §2
Assay [8] concerns Mycolicibacterium smegmatis. Briefly: Antibacterial activity against Mycobacterium smegmatis ATCC 607 at 1 mg/ml after 48 hrs by agar-well diffusion assay. Conditions: ATCC 607, 48 h, read-out: IZ.
Assay [9] relates to Pseudomonas aeruginosa. Briefly: Antibacterial activity against Pseudomonas aeruginosa ATCC 15442 at 1 mg/ml after 48 hrs by agar-well diffusion assay. It is filed as functional. Summed up:
as §2

Assay [10] deals with Trichophyton mentagrophytes. Briefly: Antifungal activity against Trichophyton mentagrophytes ATCC 9972 at 1 mg/ml after 48 hrs by agar-well diffusion assay. It is filed as functional. Conditions: for zone of inhibition at 1000 µg/mL: ATCC 9972, 48 h, read-out: IZ. Summed up:
as §1

Assay [11] has as its system Helminthosporium. Kind of assay: Antifungal activity against Helminthosporium ATCC 4671 at 1 mg/ml after 72 hrs by agar-well diffusion assay. It is filed as functional. Conditions: for zone of inhibition at 1000 µg/mL: ATCC 4671, 72 h, read-out: IZ. Summed up: as §1
The subject of assay [12] is Helminthosporium. Kind of assay: Antifungal activity against Helminthosporium ATCC 4671 at 1 mg/ml after 48 hrs by agar-well diffusion assay. It is filed as functional. Conditions: for zone of inhibition at 1000 µg/mL: ATCC 4671, 48 h, read-out: IZ. Summed up:
as §1

For assay [13], the system named is Staphylococcus aureus. Briefly: Antibacterial activity against Staphylococcus aureus ATCC 6538 at 1 mg/ml after 24 hrs by agar-well diffusion assay. It is filed as functional. The note with it: for zone of inhibition at 1000 µg/mL: ATCC 6538, 24 h, read-out: IZ. Summed up: as §2
Assay [14] concerns Saccharomyces cerevisiae. Briefly: Antifungal activity against Saccharomyces cerevisiae ATCC 9763 at 1 mg/ml after 72 hrs by agar-well diffusion assay. It is filed as functional. Summed up: as §1
Assay [15] has as its system Staphylococcus aureus. Briefly: Antibacterial activity against Staphylococcus aureus ATCC 6538 at 1 mg/ml after 48 hrs by agar-well diffusion assay. It is filed as functional. Conditions: for zone of inhibition at 1000 µg/mL: ATCC 6538, 48 h, read-out: IZ. Summed up: as §2
The test system of assay [16] is Bacillus subtilis. Kind of assay: Antibacterial activity against Bacillus subtilis ATCC 6633 at 1 mg/ml after 48 hrs by agar-well diffusion assay. It is filed as functional. The note with it: ATCC 6633, 48 h, read-out: IZ. Summed up:
as §2

Assay [17] relates to Escherichia coli. Kind of assay: Antibacterial activity against Escherichia coli ATCC 10536 at 1 mg/ml after 48 hrs by agar-well diffusion assay. It is filed as functional. Summed up:
as §2

Assay [18] has as its system Escherichia coli. Kind of assay: Antibacterial activity against Escherichia coli ATCC 10536 at 1 mg/ml after 24 hrs by agar-well diffusion assay. It is filed as functional. Summed up:
as §2

Assay [19] deals with Trametes sanguinea. Kind of assay: Antifungal activity against Polyporus sanguineus ATCC 16422 at 1 mg/ml after 72 hrs by agar-well diffusion assay. It is filed as functional. Summed up:
as §1

Assay [20] concerns Trichophyton mentagrophytes. Kind of assay: Antifungal activity against Trichophyton mentagrophytes ATCC 9972 at 1 mg/ml after 72 hrs by agar-well diffusion assay. It is filed as functional. The note with it: for zone of inhibition at 1000 µg/mL: ATCC 9972, 72 h, read-out: IZ. Summed up:
as §1

Assay [21] deals with Saccharomyces cerevisiae. Briefly: Antifungal activity against Saccharomyces cerevisiae ATCC 9763 at 1 mg/ml after 48 hrs by agar-well diffusion assay. It is filed as functional. Summed up: as §1
Assay [22] relates to Mycolicibacterium smegmatis. Kind of assay: Antibacterial activity against Mycobacterium smegmatis ATCC 607 at 1 mg/ml after 48 hrs by agar-well diffusion assay. It is filed as functional. The note with it: ATCC 607, 48 h, read-out: IZ. Summed up: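 Quadrant-streaked eugon agar plates (broth culture diluted 1:10 in water) with 11 mm wells receiving 100 μl of 1 mg/ml compound, incubated at 37°; inhibition zone width in mm scored at 48 h and 72 h as –, +, ++, +++, ++++ (1–2, 3–6, 7–12, >13 mm); streptomycin sulfate control.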

Assay [23] concerns Bacillus subtilis. Kind of assay: Antibacterial activity against Bacillus subtilis ATCC 6633 after 24 hrs by twofold serial dilution method. It is filed as functional. The note with it: ATCC 6633, 24 h.
The test system of assay [24] is Bacillus subtilis. Briefly: Antibacterial activity against Bacillus subtilis ATCC 6633 after 48 hrs by twofold serial dilution method. It is filed as functional. The note with it: ATCC 6633, 48 h.

SMILES strings stand for the structures. In brackets after ≈: the same amount, converted by molar mass. Structures can show the parent of a compound that is named as a salt. Activity calls are given as the source filed them. No cut-off for these calls is given here.

In the case of `COC(=O)CC[C@]1(C)C(C(C)=O)CC[C@@]23C[C@@H]4[C@@H](CC21)[C@@]4(C)C3` (some centres undefined), the “inhibition zone (IZ)” value in assay [1], in assay [3], in assay [5], in [7], in assay [9] and in [10] was “inactive” throughout. Moreover, the “inhibition zone (IZ)” value in assay [11], in assay [12], in assay [13], in [14], in [15] and in [17] was “inactive” in each case. The “inhibition zone (IZ)” value in [18], in assay [19], in [20] and in assay [21] was “inactive” throughout. For the same molecule, the zone of inhibition at 1000 µg/mL in assay [2] worked out at 1 mm; in [4] it was 1 mm; in [6] it was 7 mm; in [8], 3 mm; in [16] it was 3 mm.

For `CN[C@@H]1[C@H](O[C@H]2[C@H](O[C@H]3[C@H](O)[C@@H](O)[C@H](N=C(N)N)[C@@H](O)[C@@H]3N=C(N)N)O[C@@H](C)[C@]2(O)C=O)O[C@@H](CO)[C@H](O)[C@H]1O` [STREPTOMYCIN SULFATE], the zone of inhibition at 1000 µg/mL is 7 mm in assay [6]; 7 mm in assay [7] (ATCC 15442, 24 h, read-out: IZ); greater than 12 mm in [8]; 3 mm in assay [9] (ATCC 15442, 48 h, read-out: IZ); 7 mm in assay [13]; 7 mm in [15]. For the same molecule, the zone of inhibition at 1000 µg/mL in assay [16] was 7 mm; in assay [17] (ATCC 10536, 48 h, read-out: IZ), 7 mm; in assay [18] (ATCC 10536, 24 h, read-out: IZ), 7 mm; in assay [22], greater than 12 mm.

For `COC(=O)C1=CCC[C@@H]2[C@@](C)(CCc3ccoc3)[C@H](C)CC[C@@]12C` [HARDWICKIC ACID METHYL ESTER], the “inhibition zone (IZ)” value in [1], in assay [3], in assay [5], in assay [7], in assay [9] and in [14] was “inactive” in each case. The “inhibition zone (IZ)” value in assay [17], in [18], in [19] and in assay [21] was “inactive” each time. The zone of inhibition at 1000 µg/mL in assay [2], in assay [4], in assay [6], in assay [8], in assay [10] and in assay [11] was 1 mm each time. Also, the zone of inhibition at 1000 µg/mL in [12], in [13], in assay [15], in [16], in assay [22] and in [20] was 1 mm in each case.

Consider `C=C(C)[C@@H]1CC[C@@]23C[C@@H]4[C@@H](C[C@H]2[C@]1(C)CCCO)[C@@]4(C)C3`, for which the “inhibition zone (IZ)” value in assay [1], in [3], in assay [5], in [7], in assay [9] and in [10] was “inactive” each time. Also, the “inhibition zone (IZ)” value in [11], in assay [12], in assay [14], in assay [15], in assay [17] and in [18] was “inactive” in each case. Further, the “inhibition zone (IZ)” value in assay [19], in assay [20] and in assay [21] was “inactive” throughout. The zone of inhibition at 1000 µg/mL in assay [2] amounted to 1 mm; in [4], 1 mm; in assay [6] it was 3 mm; in assay [8], 1 mm; in [13], 1 mm; in assay [16] it was 3 mm. The zone of inhibition at 1000 µg/mL in assay [22] turned out to be 1 mm.

In the case of `C=C(C)[C@@H]1CC[C@@]23C[C@@H]4[C@@H](C[C@H]2[C@]1(C)CCC(=O)OC)[C@@]4(C)C3`, the zone of inhibition at 1000 µg/mL in assay [6], in assay [8], in [13], in assay [15], in [16] and in [22] was 1 mm in each case. For the same molecule, the “inhibition zone (IZ)” value in assay [7], in [9], in assay [17] and in assay [18] was “inactive” each time.

As for `CN[C@@H]1[C@H](O[C@H]2[C@H](O[C@H]3[C@H](O)[C@@H](O)[C@H](N=C(N)N)[C@@H](O)[C@@H]3N=C(N)N)O[C@@H](C)[C@]2(O)C=O)O[C@@H](CO)[C@H](O)[C@H]1O` [STREPTOMYCIN], the MIC in [23] and in assay [24] was 3.12 µg/mL (≈ 5.36 µM) in each case.

In the case of `C[C@@H]1CC[C@@]2(C)C(CO)=CCC[C@@H]2[C@@]1(C)CCc1ccoc1` [HARDWICKIOL], the “inhibition zone (IZ)” value in [1], in [3], in assay [5], in [7], in [9] and in [17] was “inactive” throughout. The “inhibition zone (IZ)” value in [18] and in assay [19] was “inactive” in each case. Also, the zone of inhibition at 1000 µg/mL in assay [2] came out at 7 mm; in assay [4] it was 3 mm; in assay [6], 3 mm; in [8], 7 mm; in assay [10] it was 7 mm; in assay [11], 1 mm. Also, the zone of inhibition at 1000 µg/mL in [12] amounted to 3 mm; in assay [13], 3 mm; in assay [14] (ATCC 9763, 72 h, read-out: IZ), 3 mm; in assay [15], 3 mm; in [16], 3 mm; in assay [22] it was 7 mm. For the same molecule, the zone of inhibition at 1000 µg/mL stood at 3 mm in assay [20] and 3 mm in assay [21] (ATCC 9763, 48 h, read-out: IZ).

For the origin of these results see ChEMBL document CHEMBL1150203, “Antimicrobial diterpenes of Croton sonderianus, 1. Hardwickic and 3,4-secotrachylobanoic acids” (1991).
